Test results as given in ChEMBL document CHEMBL2417509, “Synthesis and biological evaluation of prodigiosene conjugates of porphyrin, estrone and 4-hydroxytamoxifen” (2013).
Activity calls are given as the source filed them. The calls are words filed in the database; no cut-off is given here.

Assays:
PC-3 = assay: Cytotoxicity against human PC3 cells after 2 days by sulforhodamine B assay; assay type: functional; settings: PC-3, 48 h
In short: (§1)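 NCI60 multi-dose screen, 59 human tumour lines available. Cells exposed to compound across a 5-log mol/L concentration range for 2 days, then fixed and stained with sulphorhodamine B, optical density read. Growth inhibition calculated against time-zero control and untreated cells. GI50 derived from the dose series, average of two replicates.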

SN12C = assay: Cytotoxicity against human SN12C cells after 2 days by sulforhodamine B assay; assay type: functional; settings: 48 h; in short: as §1
CAKI-1 = assay: Cytotoxicity against human CAKI-1 cells after 2 days by sulforhodamine B assay; assay type: functional; settings: CAKI-1, 48 h; in short: as §1
SK-OV-3 = assay: Cytotoxicity against human SKOV3 cells after 2 days by sulforhodamine B assay; assay type: functional; settings: SK-OV-3, 48 h; in short: as §1
OVCAR-8 = assay: Cytotoxicity against human OVCAR8 cells after 2 days by sulforhodamine B assay; assay type: functional; settings: OVCAR-8, 48 h; in short: as §1
[1] = Cytotoxicity against human NCI-ADR-RES cells after 2 days by sulforhodamine B assay; assay type: functional; settings: 48 h; in short: as §1
OVCAR-5 = assay: Cytotoxicity against human OVCAR5 cells after 2 days by sulforhodamine B assay; assay type: functional; settings: OVCAR-5, 48 h; in short: as §1
OVCAR-3 = assay: Cytotoxicity against human OVCAR3 cells after 2 days by sulforhodamine B assay; assay type: functional; settings: OVCAR-3, 48 h; in short: as §1
IGROV-1 = assay: Cytotoxicity against human IGROV1 cells after 2 days by sulforhodamine B assay; assay type: functional; settings: IGROV-1, 48 h; in short: as §1
UACC-62 = assay: Cytotoxicity against human UACC62 cells after 2 days by sulforhodamine B assay; assay type: functional; settings: UACC-62, 48 h
In short: (§2)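 NCI DTP NCI60 multi-dose screen (59 human tumour lines available). Cells exposed to compound over a 5-log mol/L concentration range for 2 days, then fixed and stained with sulphorhodamine B, with optical density read. Growth inhibition calculated relative to time-zero cells and untreated cells, giving GI50 (half-maximal growth inhibition concentration). Average of two replicates.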

UACC-257 = assay: Cytotoxicity against human UACC257 cells after 2 days by sulforhodamine B assay; assay type: functional; settings: UACC-257, 48 h; in short: as §2
SK-MEL-28 = assay: Cytotoxicity against human SK-MEL-28 cells after 2 days by sulforhodamine B assay; assay type: functional; settings: SK-MEL-28, 48 h; in short: as §1
MDA-MB-435 = assay: Cytotoxicity against human MDA-MB-435 cells after 2 days by sulforhodamine B assay; assay type: functional; settings: MDA-MB-435, 48 h; in short: as §1
SK-MEL-2 = assay: Cytotoxicity against human SK-MEL-2 cells after 2 days by sulforhodamine B assay; assay type: functional; settings: SK-MEL-2, 48 h; in short: as §1
Malme-3M = assay: Cytotoxicity against human MALME-3M cells after 2 days by sulforhodamine B assay; assay type: functional; settings: 48 h; in short: as §1
U-251 = assay: Cytotoxicity against human U251 cells after 2 days by sulforhodamine B assay; assay type: functional; settings: U-251, 48 h; in short: as §2
SNB-75 = assay: Cytotoxicity against human SNB75 cells after 2 days by sulforhodamine B assay; assay type: functional; settings: SNB-75, 48 h; in short: as §2
SF-539 = assay: Cytotoxicity against human SF539 cells after 2 days by sulforhodamine B assay; assay type: functional; settings: SF-539, 48 h; in short: as §1
SF-295 = assay: Cytotoxicity against human SF295 cells after 2 days by sulforhodamine B assay; assay type: functional; settings: SF-295, 48 h; in short: as §1
KM12 = assay: Cytotoxicity against human KM12 cells after 2 days by sulforhodamine B assay; assay type: functional; settings: KM12, 48 h; in short: as §1
HCT-15 = assay: Cytotoxicity against human HCT15 cells after 2 days by sulforhodamine B assay; assay type: functional; settings: HCT-15, 48 h; in short: as §1
HCT-116 = assay: Cytotoxicity against human HCT116 cells after 2 days by sulforhodamine B assay; assay type: functional; settings: HCT-116, 48 h; in short: as §1
NCI-H460 = assay: Cytotoxicity against human NCI-H460 cells after 2 days by sulforhodamine B assay; assay type: functional; settings: NCI-H460, 48 h; in short: as §1
NCI-H322M = assay: Cytotoxicity against human NCI-H322M cells after 2 days by sulforhodamine B assay; assay type: functional; settings: 48 h; in short: as §1
NCI-H226 = assay: Cytotoxicity against human NCI-H226 cells after 2 days by sulforhodamine B assay; assay type: functional; settings: NCI-H226, 48 h; in short: as §1
HOP-62 = assay: Cytotoxicity against human HOP62 cells after 2 days by sulforhodamine B assay; assay type: functional; settings: HOP-62, 48 h; in short: as §1
MCF7 = assay: Cytotoxicity against human ER positive MCF7 cells assessed as cell viability at 1 uM after 72 hrs by MTT assay; assay type: functional, cell-based
In short: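 Lines kept in DMEM with 10% fetal bovine serum and 1% penicillin/streptomycin at 37 °C, 5% CO2. Compound applied at 1 µM for 72 h, then standard MTT reduction read-out. Viability given as mean percentage of formazan formed by treated cells relative to mock-treated cells (0.1% DMSO). Run in quadruplicate, standard error, Student's t-test.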

T47D = assay: Cytotoxicity against human T47D cells after 2 days by sulforhodamine B assay; assay type: functional; settings: 48 h; in short: as §2
DU-145 = assay: Cytotoxicity against human DU145 cells after 2 days by sulforhodamine B assay; assay type: functional; settings: DU-145, 48 h; in short: as §1
UO-31 = assay: Cytotoxicity against human UO31 cells after 2 days by sulforhodamine B assay; assay type: functional; settings: UO-31, 48 h; in short: as §2
[2] = read-out: LC50 (the source's name)

COc1cc(-c2ccc[nH]2)[nH]c1/C=C1\N=C(C)C(C(=O)CCC(=O)Oc2ccc3c(c2)CC[C@@H]2[C@@H]3CC[C@]3(C)C(=O)CC[C@@H]23)=C1C
GI50 (PC-3): 7.45 µM | LC50 (concentration killing 50% of cells) (PC-3): > 100 µM | TGI (PC-3): > 100 µM | GI50 (SN12C): 5.21 µM | TGI (SN12C): > 100 µM | CC50 (SN12C; [2]): > 100 µM | GI50 (CAKI-1): 9.05 µM | LC50 (concentration killing 50% of the cells present at time zero) (CAKI-1): > 100 µM | TGI (CAKI-1): > 100 µM | GI50 (SK-OV-3): > 100 µM | LC50 (concentration killing 50% of starting cells) (SK-OV-3): > 100 µM | TGI (SK-OV-3): > 100 µM | GI50 (OVCAR-8): 8.36 µM | LC50 (OVCAR-8): > 100 µM | TGI (OVCAR-8): > 100 µM | GI50 [1]: 13.1 µM | TGI [1]: > 100 µM | CC50 [1, 2]: > 100 µM | GI50 (OVCAR-5): 9.64 µM | LC50 (OVCAR-5): > 100 µM | TGI (OVCAR-5): > 100 µM | GI50 (OVCAR-3): 17.6 µM | LC50 (OVCAR-3): > 100 µM | TGI (OVCAR-3): > 100 µM | GI50 (IGROV-1): 8.4 µM | LC50 (IGROV-1): > 100 µM | TGI (IGROV-1): > 100 µM | GI50 (UACC-62): 3.71 µM | TGI (UACC-62): 17.6 µM | CC50 (UACC-62; [2]): 65.1 µM | GI50 (UACC-257): 97.6 µM | TGI (UACC-257): > 100 µM | CC50 (UACC-257; [2]): > 100 µM | GI50 (SK-MEL-28): 75 µM | LC50 (SK-MEL-28): > 100 µM | TGI (SK-MEL-28): > 100 µM | GI50 (MDA-MB-435): 7.68 µM | TGI (MDA-MB-435): > 100 µM | CC50 (MDA-MB-435; [2]): > 100 µM | GI50 (SK-MEL-2): 15.6 µM | LC50 (SK-MEL-2): > 100 µM | TGI (SK-MEL-2): 58.8 µM | GI50 (Malme-3M): 29 µM | LC50 (Malme-3M): > 100 µM | TGI (Malme-3M): > 100 µM | GI50 (U-251): 3.41 µM | LC50 (U-251): > 100 µM | TGI (U-251): > 100 µM | GI50 (SNB-75): 59.1 µM | LC50 (concentration killing 50% of starting cells) (SNB-75): > 100 µM | TGI (SNB-75): > 100 µM | GI50 (SF-539): 15.5 µM | LC50 (SF-539): > 100 µM | TGI (SF-539): > 100 µM | GI50 (SF-295): 21.4 µM | LC50 (SF-295): > 100 µM | TGI (SF-295): 85.4 µM | GI50 (KM12): 6.25 µM | LC50 (KM12): > 100 µM | TGI (KM12): > 100 µM | GI50 (HCT-15): 2.6 µM | LC50 (HCT-15): > 100 µM | TGI (HCT-15): > 100 µM | GI50 (HCT-116): 0.8 µM | LC50 (concentration killing 50% of cells vs time zero) (HCT-116): > 100 µM | TGI (HCT-116): > 100 µM | GI50 (NCI-H460): 3.09 µM | LC50 (NCI-H460): > 100 µM | TGI (NCI-H460): > 100 µM | GI50 (NCI-H322M): 32.6 µM | LC50 (concentration killing 50% of cells) (NCI-H322M): > 100 µM | TGI (NCI-H322M): > 100 µM | GI50 (NCI-H226): 11.1 µM | LC50 (NCI-H226): > 100 µM | TGI (NCI-H226): > 100 µM | GI50 (HOP-62): 18.3 µM | TGI (HOP-62): 65.9 µM | CC50 (HOP-62; [2]): > 100 µM | Activity (MCF7): inactive | GI50 (T47D): 15.4 µM | LC50 (concentration killing 50% of cells) (T47D): > 100 µM | TGI (T47D): > 100 µM | GI50 (DU-145): 1.96 µM | LC50 (concentration killing 50% of starting cells) (DU-145): > 100 µM | TGI (DU-145): > 100 µM | GI50 (UO-31): 4.15 µM | LC50 (UO-31): > 100 µM | TGI (UO-31): 31 µM
